Experiments:
[1] = Oral bioavailability in human; assay type: ADME, organism-based; conditions: in silico prediction
MDA-MB-231 = experiment: Growth inhibition of human MDA-MB-231 cells at 10 uM after 48 hrs by sulforhodamine B assay; assay type: functional; conditions: MDA-MB-231, 48 h, read-out: GI
Outline: (§1)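 Single-dose screen at 10 µM across the NCI 60 panel. Cells in RPMI 1640 with 5% FBS and 2 mM L-glutamine, plated at 5000–40,000/well and preincubated 24 h at 37 °C, 5% CO2. Drug in DMSO, 48 h exposure. Fixed with TCA, stained with SRB, A515 read. Percent growth is taken relative to untreated control, and inhibition is 100 minus growth.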

PC-3 = experiment: Growth inhibition of human PC3 cells at 10 uM after 48 hrs by sulforhodamine B assay; assay type: functional; conditions: PC-3, 48 h, read-out: GI; outline: as §1
MCF7 = experiment: Growth inhibition of human MCF7 cells at 10 uM after 48 hrs by sulforhodamine B assay; assay type: functional; conditions: MCF7, 48 h, read-out: GI; outline: as §1
TK-10 = experiment: Growth inhibition of human TK10 cells at 10 uM after 48 hrs by sulforhodamine B assay; assay type: functional; conditions: TK-10, 48 h, read-out: GI; outline: as §1
SN12C = experiment: Growth inhibition of human SN12C cells at 10 uM after 48 hrs by sulforhodamine B assay; assay type: functional; conditions: read-out: GI; outline: as §1
CAKI-1 = experiment: Growth inhibition of human CAKI-1 cells at 10 uM after 48 hrs by sulforhodamine B assay; assay type: functional; conditions: CAKI-1, 48 h, read-out: GI
Outline: (§2)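 Single-dose NCI-60 prescreen at 10 µM for 48 h at 37 °C and 5% CO2, using cells grown in RPMI 1640 with 5% FBS and 2 mM glutamine. Protein was measured by SRB after TCA fixation: 10% final for adherent lines, 16% for suspension lines. Absorbance was read at 515 nm. Percent growth inhibition was obtained by subtracting percent growth from 100.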

A498 = experiment: Growth inhibition of human A498 cells at 10 uM after 48 hrs by sulforhodamine B assay; assay type: functional; conditions: A498, 48 h, read-out: GI; outline: as §2
ACHN = experiment: Growth inhibition of human ACHN cells at 10 uM after 48 hrs by sulforhodamine B assay; assay type: functional; conditions: read-out: GI; outline: as §2
SK-OV-3 = experiment: Growth inhibition of human SKOV3 cells at 10 uM after 48 hrs by sulforhodamine B assay; assay type: functional; conditions: SK-OV-3, 48 h, read-out: GI; outline: as §1
OVCAR-8 = experiment: Growth inhibition of human OVCAR8 cells at 10 uM after 48 hrs by sulforhodamine B assay; assay type: functional; conditions: OVCAR-8, 48 h, read-out: GI; outline: as §1
OVCAR-5 = experiment: Growth inhibition of human OVCAR5 cells at 10 uM after 48 hrs by sulforhodamine B assay; assay type: functional; conditions: OVCAR-5, 48 h, read-out: GI; outline: as §1
OVCAR-3 = experiment: Growth inhibition of human OVCAR3 cells at 10 uM after 48 hrs by sulforhodamine B assay; assay type: functional; conditions: OVCAR-3, 48 h, read-out: GI; outline: as §1
UACC-62 = experiment: Growth inhibition of human UACC62 cells at 10 uM after 48 hrs by sulforhodamine B assay; assay type: functional; conditions: UACC-62, 48 h, read-out: GI; outline: as §1
SK-MEL-28 [2] = experiment: Growth inhibition of human SK-MEL-28 cells at 10 uM after 48 hrs by sulforhodamine B assay; assay type: functional; conditions: SK-MEL-28, 48 h, read-out: GI; outline: as §1
MDA-MB-435 = experiment: Growth inhibition of human MDA-MB-435 cells at 10 uM after 48 hrs by sulforhodamine B assay; assay type: functional; conditions: MDA-MB-435, 48 h, read-out: GI; outline: as §1
M14 = experiment: Growth inhibition of human M14 cells at 10 uM after 48 hrs by sulforhodamine B assay; assay type: functional; conditions: M14, 48 h, read-out: GI; outline: as §1
SNB-75 = experiment: Growth inhibition of human SNB75 cells at 10 uM after 48 hrs by sulforhodamine B assay; assay type: functional; conditions: SNB-75, 48 h, read-out: GI; outline: as §1
SF-539 = experiment: Growth inhibition of human SF539 cells at 10 uM after 48 hrs by sulforhodamine B assay; assay type: functional; conditions: SF-539, 48 h, read-out: GI; outline: as §1
SF-268 = experiment: Growth inhibition of human SF268 cells at 10 uM after 48 hrs by sulforhodamine B assay; assay type: functional; conditions: SF-268, 48 h, read-out: GI; outline: as §1
NCI-H322M = experiment: Growth inhibition of human NCI-H322M cells at 10 uM after 48 hrs by sulforhodamine B assay; assay type: functional; conditions: read-out: GI; outline: as §1
NCI-H226 [3] = experiment: Growth inhibition of human NCI-H226 cells at 10 uM after 48 hrs by sulforhodamine B assay; assay type: functional; conditions: NCI-H226, 48 h, read-out: GI; outline: as §1
[4] = Growth inhibition of human EKVX cells at 10 uM after 48 hrs by sulforhodamine B assay; assay type: functional; conditions: read-out: GI
Outline: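 NCI-60 one-dose primary screen at a single 10 µM concentration. Cells in RPMI 1640 with 5% FBS, preincubated 24 h at 37 °C, 5% CO2. Drug exposure 48 h, then TCA fixation, SRB staining and absorbance at 515 nm. Percent growth calculated against time-zero and untreated control wells, then converted to percent growth inhibition.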

MOLT-4 = experiment: Growth inhibition of human MOLT4 cells at 10 uM after 48 hrs by sulforhodamine B assay; assay type: functional; conditions: MOLT-4, 48 h, read-out: GI; outline: as §1
RPMI-8226 = experiment: Growth inhibition of human RPMI8226 cells at 10 uM after 48 hrs by sulforhodamine B assay; assay type: functional; conditions: RPMI-8226, 48 h, read-out: GI; outline: as §1
CCRF-CEM = experiment: Growth inhibition of human CCRF-CEM cells at 10 uM after 48 hrs by sulforhodamine B assay; assay type: functional; conditions: read-out: GI; outline: as §2
K562 = experiment: Growth inhibition of human K562 cells at 10 uM after 48 hrs by sulforhodamine B assay; assay type: functional; conditions: K562, 48 h, read-out: GI; outline: as §1
UO-31 = experiment: Growth inhibition of human UO31 cells assessed as cell growth at 10^-4 M after 48 hrs by sulforhodamine B assay; assay type: functional; conditions: UO-31, 48 h, read-out: Activity
Malme-3M = experiment: Growth inhibition of human MALME-3M cells assessed as cell growth at 10^-4 M after 48 hrs by sulforhodamine B assay; assay type: functional; conditions: read-out: Activity
NCI-H226 [5] = experiment: Growth inhibition of human NCI-H226 cells assessed as cell growth at 10^-4 M after 48 hrs by sulforhodamine B assay; assay type: functional; conditions: NCI-H226, 48 h, read-out: Activity
SK-MEL-28 [6] = experiment: Growth inhibition of human SK-MEL-28 cells assessed as cell growth at 10^-5 M after 48 hrs by sulforhodamine B assay; assay type: functional; conditions: SK-MEL-28, 48 h, read-out: Activity
KM12 = experiment: Growth inhibition of human KM12 cells assessed as cell growth at 10^-6 M after 48 hrs by sulforhodamine B assay; assay type: functional; conditions: KM12, 48 h, read-out: Activity

Row | Compound | bioavailability [1] | inhibition of growth at 10 µM (MDA-MB-231) | inhibition of growth at 10 µM (PC-3) | inhibition of growth at 10 µM (MCF7) | inhibition of growth at 10 µM (TK-10) | inhibition of growth at 10 µM (SN12C) | inhibition of growth at 10 µM (CAKI-1) | inhibition of growth at 10 µM (A498) | inhibition of growth at 10 µM (ACHN) | inhibition of growth at 10 µM (SK-OV-3) | inhibition of growth at 10 µM (OVCAR-8) | inhibition of growth at 10 µM (OVCAR-5) | inhibition of growth at 10 µM (OVCAR-3) | inhibition of growth at 10 µM (UACC-62) | inhibition of growth at 10 µM (SK-MEL-28 [2]) | inhibition of growth at 10 µM (MDA-MB-435) | inhibition of growth at 10 µM (M14) | inhibition of growth at 10 µM (SNB-75) | inhibition of growth at 10 µM (SF-539) | inhibition of growth at 10 µM (SF-268) | further results
1 | O=C(NS(=O)(=O)c1ccc2nc(-c3ccccc3)c(-c3ccccc3)nc2c1)c1ccccc1 | 100% | 28.5% | 41.9% | 22.9% | 2.54% | 17.4% | 7.22% | 42.2% | 11.8% | 12.8% | 8.02% | 8.43% | 19.2% | 19.6% | 7.63% | 12.9% | 2.45% | 34.7% | 3.89% | 6.89% | inhibition of growth at 10 µM (NCI-H322M): 20.9%; inhibition of growth at 10 µM (NCI-H226 [3]): 62%; inhibition of growth at 10 µM [4]: 26.5%; inhibition of growth at 10 µM (MOLT-4): 44.9%; inhibition of growth at 10 µM (RPMI-8226): 58.5%; inhibition of growth at 10 µM (CCRF-CEM): 41.3%; inhibition of growth at 10 µM (K562): 45.8%
2 | O=S(=O)(Nc1cccc2ccccc12)c1ccc2nc(-c3ccccc3)c(-c3ccccc3)nc2c1 | 100% | 38.7% | 41.8% | 23% | 6.34% | 8.87% | 3.34% | 31.9% | 21.9% | 5.86% | 20.6% | 2.98% | 30.9% | 28.9% | 5.98% | 20.4% | 2.23% | 39.9% | 5.57% | 2.78% | inhibition of growth at 10 µM (NCI-H322M): 22.2%; inhibition of growth at 10 µM (NCI-H226 [3]): 44%; inhibition of growth at 10 µM [4]: 71.2%; inhibition of growth at 10 µM (MOLT-4): 47.8%; inhibition of growth at 10 µM (RPMI-8226): 44.3%; inhibition of growth at 10 µM (CCRF-CEM): 58.3%; inhibition of growth at 10 µM (K562): 49.6%
3 | COc1ccccc1NS(=O)(=O)c1ccc2nc(-c3ccccc3)c(-c3ccccc3)nc2c1 | 100% | 48.3% | 52.8% | 31.8% | 1.26% | 32.6% | 23.9% | 42.8% | 13.1% | 18.6% | 24.1% | 12.7% | 13.5% | 23.4% | 12.7% | 22.5% | 26% | 31.9% | 24.7% | 23.8% | inhibition of growth at 10 µM (NCI-H322M): 23.2%; inhibition of growth at 10 µM (NCI-H226 [3]): 69.9%; inhibition of growth at 10 µM [4]: 48.8%; inhibition of growth at 10 µM (MOLT-4): 56.9%; inhibition of growth at 10 µM (RPMI-8226): 65.7%; inhibition of growth at 10 µM (CCRF-CEM): 49.8%; inhibition of growth at 10 µM (K562): 45.5%
4 | O=S(=O)(Nc1ccccn1)c1ccc2nc(-c3ccccc3)c(-c3ccccc3)nc2c1 | 100% | 80.1% | 72.2% | 65.9% | 30.2% | 38.5% | 54.1% | 70.2% | 34.3% | 44.9% | 52.8% | 24.3% | 48.9% | 41.1% | 30.3% | 54.2% | 62.8% | 61.8% | 61.9% | 27.6% | growth at 100 µM (UO-31): 59%; growth at 100 µM (Malme-3M): 97%; growth at 100 µM (NCI-H226 [5]): 70%; growth at 10 µM (SK-MEL-28 [6]): 19%; growth at 1 µM (KM12): 99%; inhibition of growth at 10 µM (NCI-H322M): 59.4%; inhibition of growth at 10 µM (NCI-H226 [3]): -1.38%; inhibition of growth at 10 µM [4]: 80.8%; inhibition of growth at 10 µM (MOLT-4): 86.8%; inhibition of growth at 10 µM (RPMI-8226): 89.9%; inhibition of growth at 10 µM (CCRF-CEM): 70.7%; inhibition of growth at 10 µM (K562): 64.4%
5 | NC(=S)NNS(=O)(=O)c1ccc2nc(-c3ccccc3)c(-c3ccccc3)nc2c1 | 81.4% | 17.6% | 34.6% | 18.9% | 2.74% | 6.98% | 2.94% | 26.8% | 1.83% | 5.98% | 5.83% | 4.85% | 1.84% | 24.3% | 6.93% | 11.1% | 4.23% | 25.6% | 21.7% | 2.92% | inhibition of growth at 10 µM (NCI-H322M): 2.92%; inhibition of growth at 10 µM (NCI-H226 [3]): 52.9%; inhibition of growth at 10 µM [4]: 23.7%; inhibition of growth at 10 µM (MOLT-4): 28.1%; inhibition of growth at 10 µM (RPMI-8226): 46.4%; inhibition of growth at 10 µM (CCRF-CEM): 35.8%; inhibition of growth at 10 µM (K562): 34.8%
6 | CC(=S)NS(=O)(=O)c1ccc2nc(-c3ccccc3)c(-c3ccccc3)nc2c1 | 94.7% | 14.8% | 33.9% | 11.8% | 6.93% | 2.83% | 5.83% | 22.7% | 16.6% | 4.85% | 3.93% | 2.84% | 1.94% | 20.7% | 1.73% | 4.73% | 2.85% | 26.9% | 3.29% | 1.86% | inhibition of growth at 10 µM (NCI-H322M): 17.8%; inhibition of growth at 10 µM (NCI-H226 [3]): 53.6%; inhibition of growth at 10 µM [4]: 8.53%; inhibition of growth at 10 µM (MOLT-4): 20.5%; inhibition of growth at 10 µM (RPMI-8226): 39.6%; inhibition of growth at 10 µM (CCRF-CEM): 24.8%; inhibition of growth at 10 µM (K562): 26.8%

Source: ChEMBL document CHEMBL2407075, “Sulphonamido-quinoxalines: search for anticancer agent” (Eur J Med Chem, 2013)
